Active and inactive are the calls of the source. The calls are words filed in the database; no cut-off is given here.
Assays:
[1] = target: T1, Free fatty acid receptor 1 (Homo sapiens, UniProt O14842); assay: Agonist activity at human PK-tagged GPR40 expressed in HEK293 cells assessed as EA-tagged beta-arrestin recruitment after 90 mins in presence of 1 % heat inactivated FBS by beta-galactosidase reporter gene assay; assay type: cell-based
[2] = target: Free fatty acid receptor 1 (Rattus norvegicus) (UniProt Q8K3T4); assay: Agonist activity at rat PK-tagged GPR40 expressed in human U2OS cells assessed as EA-tagged beta-arrestin recruitment after 90 mins in presence of 1 % heat inactivated FBS by beta-galactosidase reporter gene assay relative to untreated control; assay type: cell-based
[3] = AUC (0 to 24 hrs) in Sprague-Dawley rat at 1 mg/kg, po; assay type: ADME, organism-based; set-up: time < 24 hr, dose 1 mg/kg, route oral; settings: in vivo
[4] = Tmax in Sprague-Dawley rat at 10 mg/kg, po; assay type: ADME, organism-based; settings: in vivo
[5] = Tmax in Sprague-Dawley rat at 500 mg/kg, po; assay type: ADME, organism-based; settings: in vivo
[6] = Clearance in Sprague-Dawley rat at 1 mg/kg, iv; assay type: ADME, organism-based; settings: in vivo
[7] = Volume of distribution at steady state in Sprague-Dawley rat at 1 mg/kg, iv; assay type: ADME, organism-based; settings: in vivo, read-out: Vdss
[8] = Half life in Sprague-Dawley rat at 1 mg/kg, iv; assay type: ADME, organism-based; settings: in vivo
[9] = AUC (0 to 24 hrs) in Beagle dog at 30 mg/kg, po; assay type: ADME, organism-based, Canis lupus familiaris; set-up: dose 30 mg/kg, time < 24 hr, route oral; settings: in vivo
[10] = AUC (0 to 24 hrs) in Beagle dog at 100 mg/kg, po; assay type: ADME, organism-based, Canis lupus familiaris; set-up: time < 24 hr, dose 100 mg/kg, route oral; settings: in vivo
[11] = AUC (0 to 24 hrs) in Beagle dog at 300 mg/kg, po; assay type: ADME, organism-based, Canis lupus familiaris; set-up: time < 24 hr, dose 300 mg/kg, route oral; settings: in vivo
[12] = Initial plasma concentration in Beagle dog at 1 mg/kg, iv; assay type: ADME, organism-based, Canis lupus familiaris
[13] = Cmax in Beagle dog at 30 mg/kg, po; assay type: ADME, organism-based, Canis lupus familiaris; set-up: dose 30 mg/kg, route oral; settings: in vivo
[14] = Tmax in Beagle dog at 100 mg/kg, po; assay type: ADME, organism-based, Canis lupus familiaris; settings: in vivo
Outline: (§1)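 Dogs dosed orally at 30, 100 or 300 mg/kg, N = 2 per dose.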

[15] = Tmax in Beagle dog at 300 mg/kg, po; assay type: ADME, organism-based, Canis lupus familiaris; settings: in vivo; outline: as §1
[16] = Half life in Beagle dog at 1 mg/kg, iv; assay type: ADME, organism-based, Canis lupus familiaris; settings: in vivo
[17] = Aqueous solubility of the compound at pH 7.4; assay type: physicochemical
Outline: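 Solubility was measured by DMSO/aqueous precipitation at pH 7.4 and reported as the last soluble concentration.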

[18] = Solubility of the compound in DMSO at pH 7.4 by aqueous precipitation assay; assay type: physicochemical
Outline: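 DMSO stock diluted into aqueous buffer at pH 7.4 in a precipitation assay. Result reported as the last soluble concentration, upper limit 100 µM.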

[19] = target: Free fatty acid receptor 1 (Rattus norvegicus) (UniProt Q8K3T4); assay: Agonist activity at GPR40 in Sprague-Dawley rat islets assessed as glucose-stimulated insulin secretion levels at 10 uM in presence of 11.2 mM glucose by ELISA (reference value: 6.24 ng/ml)
Rattus norvegicus [20] = assay: Antidiabetic activity in po dosed Zucker fa/fa rat assessed as reduction in blood glucose AUC administered for 1 day followed by OGTT at 1 hr after compound dosing and measured 60 mins post glucose challenge by oral glucose tolerance test; assay type: functional
Outline: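 Male Zucker fa/fa rats, 10 weeks old, were dosed orally at 1, 3 and 10 mg/kg. The OGTT was run 1 h after dosing with an oral glucose challenge of 2 g/kg. The glucose AUC was calculated, and a dose-response curve gave the ED90.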

[21] = target: T1, Free fatty acid receptor 1; assay: Agonist activity at human GPR40 receptor expressed in HEK293 cells assessed as increase in intracellular calcium flux after 2.5 hrs measured over 3 mins in presence of 0.1% serum albumin by calcium 4 dye-based FLIPR assay; assay type: functional, cell-based
[22] = Drug metabolism in rat hepatocytes assessed as metabolite-A formation; assay type: ADME, cell-based, Hepatocyte
[23] = Drug metabolism in dog hepatocytes assessed as metabolite-B formation; assay type: ADME, cell-based, Canis lupus familiaris, Hepatocyte
Rattus norvegicus [24] = assay: Antidiabetic activity in Zucker fa/fa rat assessed as reduction in blood glucose AUC at 1 to 10 mg/kg, po administered for 1 day followed by OGTT at 1 hr after compound dosing and measured 60 mins post glucose challenge by oral glucose tolerance test; assay type: functional, organism-based
Outline: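 Male Zucker fa/fa rats, 10 weeks old, were dosed orally with 1, 3 or 10 mg/kg, alongside a reference GPR40 agonist as positive control. The OGTT was run 1 h after dosing with a 2 g/kg oral glucose load. Blood glucose was sampled at 0, 10, 20, 40 and 60 min, with the legend also listing 120 min. Glucose AUC was assessed on day 1.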

[25] = target: T2, Peroxisome proliferator-activated receptor gamma (Homo sapiens) (UniProt P37231); assay: Displacement of [3H]-agonist from human PPARgamma expressed in baculovirus infecetd Sf9 cells system up to 30 uM after 10 hrs in presence of DR2 by scintillation proximity assay
T2 sequence (whole entry): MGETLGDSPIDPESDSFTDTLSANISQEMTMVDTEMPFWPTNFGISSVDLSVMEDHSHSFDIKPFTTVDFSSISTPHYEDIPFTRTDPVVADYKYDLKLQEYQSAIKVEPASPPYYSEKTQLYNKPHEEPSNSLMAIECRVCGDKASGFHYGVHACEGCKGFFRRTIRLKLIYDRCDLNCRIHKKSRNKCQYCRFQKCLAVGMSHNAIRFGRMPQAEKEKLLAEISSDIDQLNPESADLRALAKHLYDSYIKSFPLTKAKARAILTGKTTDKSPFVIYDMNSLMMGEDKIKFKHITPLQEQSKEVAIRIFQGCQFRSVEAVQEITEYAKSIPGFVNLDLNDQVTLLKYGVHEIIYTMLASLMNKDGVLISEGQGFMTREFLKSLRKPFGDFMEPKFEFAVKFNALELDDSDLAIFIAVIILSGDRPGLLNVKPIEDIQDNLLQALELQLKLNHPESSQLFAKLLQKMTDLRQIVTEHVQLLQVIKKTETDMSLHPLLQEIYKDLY
Outline: (§2)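 PPAR alpha, delta and gamma binding and functional activity were each tested at concentrations up to 30 µM.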

[26] = target: T3, Peroxisome proliferator-activated receptor delta (Homo sapiens) (UniProt Q03181); assay: Agonist activity at GAL4-fused human PPARdelta expressed in African green monkey CV1 cells up to 30 uM after 24 hrs by luciferase reporter gene assay; assay type: cell-based; outline: as §2
T3 sequence (whole entry): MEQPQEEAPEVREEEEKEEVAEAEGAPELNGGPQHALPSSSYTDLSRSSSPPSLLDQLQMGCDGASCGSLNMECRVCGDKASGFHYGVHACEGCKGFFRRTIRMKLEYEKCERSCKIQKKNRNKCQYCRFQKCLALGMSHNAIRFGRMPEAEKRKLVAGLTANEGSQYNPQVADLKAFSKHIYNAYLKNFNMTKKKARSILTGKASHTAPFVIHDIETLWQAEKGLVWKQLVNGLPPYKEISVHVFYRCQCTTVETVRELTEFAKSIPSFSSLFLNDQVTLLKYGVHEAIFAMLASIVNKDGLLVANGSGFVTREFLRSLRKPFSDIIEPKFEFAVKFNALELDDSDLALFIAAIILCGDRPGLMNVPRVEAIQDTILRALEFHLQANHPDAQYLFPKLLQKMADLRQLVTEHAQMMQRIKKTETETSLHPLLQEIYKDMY

[27] = target: T2, Peroxisome proliferator-activated receptor gamma (Homo sapiens); assay: Agonist activity at […] human PPARgamma expressed in African green monkey CV1 cells up to 30 uM after 24 hrs by luciferase reporter gene assay; assay type: cell-based; outline: as §2

T1 sequence (O14842 whole entry): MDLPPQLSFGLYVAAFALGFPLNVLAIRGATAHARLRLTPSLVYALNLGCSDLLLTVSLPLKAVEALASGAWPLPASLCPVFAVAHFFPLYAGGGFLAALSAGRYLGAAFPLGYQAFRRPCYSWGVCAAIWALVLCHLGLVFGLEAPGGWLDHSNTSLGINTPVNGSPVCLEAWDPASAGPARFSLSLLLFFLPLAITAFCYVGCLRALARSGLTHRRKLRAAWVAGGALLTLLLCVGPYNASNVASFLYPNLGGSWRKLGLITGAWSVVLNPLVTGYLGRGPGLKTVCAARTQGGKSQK
Sequence of Free fatty acid receptor 1 (Rattus norvegicus) (Q8K3T4 whole entry): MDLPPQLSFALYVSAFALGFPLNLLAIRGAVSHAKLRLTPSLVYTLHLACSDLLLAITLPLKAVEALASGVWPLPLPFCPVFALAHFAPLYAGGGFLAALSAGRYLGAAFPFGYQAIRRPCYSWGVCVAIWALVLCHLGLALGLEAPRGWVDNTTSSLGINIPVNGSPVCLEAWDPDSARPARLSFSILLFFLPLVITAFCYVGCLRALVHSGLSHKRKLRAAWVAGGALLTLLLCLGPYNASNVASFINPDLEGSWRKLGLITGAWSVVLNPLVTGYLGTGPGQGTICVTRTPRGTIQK

EC50 [1]: 108 nM | %max [2]: 130% | AUC(0-t) at 24 h [3]: 11.7 µg·h/mL | Tmax [4]: 4 h | Tmax [5]: 6.7 h | clearance [6]: 1.32 mL/min/kg | Vd [7]: 0.33 L/kg | half-life [8]: 3.98 h | AUC(0-t) at 24 h [9]: 120 µg·h/mL | AUC(0-t) at 24 h [10]: 3320 µg·h/mL | AUC(0-t) at 24 h [11]: 4010 µg·h/mL | C0 [12]: 8.24 µg/mL | Cmax [13]: 126 µg/mL | Tmax [14]: 3 h | Tmax [15]: 6 h | half-life [16]: 6.53 h | solubility [17]: > 100 µM | solubility kinetic [18]: > 100 µM | Activity [19]: 19.4 ng/mL | Activity [21]: Active | Drug metabolism [22]: Metabolite_Detected | Drug metabolism [23]: Metabolite_Detected | Activity [25]: inactive | Activity [26]: inactive | Activity [27]: inactive
Compound: CC#C[C@@H](CC(=O)O)c1ccc(OCc2ccc3nc(-c4c(C)cccc4C)nn3c2)cc1
ED90 (Rattus norvegicus [20]): 4.1 mg/kg | Activity (Rattus norvegicus [24]): Active
